Measurements as given in PubChem BioAssay AID821 (SRMLSC, 2007).
Calls of active or inactive are those of the source.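 The calls were made as follows: active = compounds whose fitted half-maximal concentration for reducing fibroblast viability is 100 µM or lower; inactive = the rest.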

Assay: LL 47 lung fibroblast growth inhibition, concentration-response, selectivity test for endothelial growth inhibitor program, cellular, luminescent ATP readout (AID 821);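 also: 100% = median of untreated cell-only wells and 0% = no luminescence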
Conditions: LL 47 lung fibroblast viability, ATP luminescence; at 20 µM (top of the series)
Outline: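 Assay system: LL 47 human lung fibroblast cells | Amount: 1,150 cells/well | Schedule: 72 h exposure, 37 °C | Measured by: CellTiter-Glo luminescence | Measure: Percent viability relative to untreated wells, EC50 via 4-parameter fit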
For `COc1ccc(CNC(=O)c2cc3c(C)nc4ccccc4c3o2)c(OC)c1`, the viability was 88.7% (inactive).
For `COc1cc(/C=c2\s/c(=C(/C#N)C(=O)N3CCCC3)n(-c3ccccc3)c2=O)ccc1O`, the viability was 104% (inactive).
For `CCCC1(CCC)NC(=O)N(CC(=O)Nc2ccccc2OC)C1=O`, the viability was 92.2% (inactive).
In the case of `CC1=C(C(=O)OC2CCCCCCC2)C(c2cc3c(cc2Br)OCO3)CC(=O)N1` (stereo not drawn), the viability is reported as 82.2% (inactive).
For `CCOC(=O)c1c(NC(=O)C2COc3ccccc3O2)sc(C(C)=O)c1C` (stereo not drawn), the viability was 104% (inactive).
In the case of `Nc1nc2ccccc2n1/N=C/c1ccc(-c2ccccc2)o1`, the viability is reported as 111% (inactive).
For `CCCCCCn1c(C)nc2c(c1=O)c1nc3ccccc3nc1n2/N=C/c1ccco1`, the viability was 111% (inactive).
In the case of `Cn1cc(SCC(=O)Nc2nc3ccccc3s2)c2ccccc21`, the viability is reported as 82.4% (inactive).
In the case of `Cc1nn(C)c(C)c1NC(=O)CSc1nc(C2CC2)nc2c1cnn2-c1ccccc1`, the viability is reported as 108% (inactive).
In the case of `NC(=O)Cc1c[nH]c2cccc(O)c12`, the viability is reported as 111% (inactive).
With `CCn1c(SCC(N)=O)nnc1-c1ccc2[nH]c(C)c(C)c2c1` the viability was 99.8% (inactive).
For `COc1ccc(NC(=O)c2cc3n(n2)C(C(F)(F)F)CC(c2ccc(OC)cc2)N3)cc1` (stereo not drawn), the viability was 96.4% (inactive).
With `Brc1ccc(-c2csc(NNC3=NCCCCC3)n2)cc1` the viability was 90.2% (inactive).
With `CCc1ccc2[nH]c(=O)c(CN(Cc3ccccc3)C(=O)Nc3ccccc3OC)cc2c1` the viability was 88.9% (inactive).
In the case of `O=C(CCSc1ccc(Cl)cc1)N1CCN(c2ncccn2)CC1`, the viability is reported as 96.4% (inactive).
For `COc1cc(N=c2ssnc2Cl)c(OC)cc1Cl`, the viability was 88.6% (inactive).
With `O=C(Cc1sc(-c2ccccc2Cl)nc1-c1ccccc1)Nc1ccccc1` the viability was 99.7% (inactive).
With `CC(=O)c1c(C)[nH]c(C(=O)CSc2nnc(-c3ccccc3)n2Cc2ccc3c(c2)OCO3)c1C` the viability was 94.2% (inactive).
In the case of `COc1ccccc1NC(=O)CC1C(=O)NCCN1C(=O)Nc1ccc(Cl)c(Cl)c1` (stereo not drawn), the viability is reported as 82.4% (inactive).
With `CC1(C)Nc2ccc(O)cc2-c2c1ssc2=S` the viability was 92.1% (inactive).
In the case of `C=C(C)COc1ccc(-c2n[nH]c(C)c2Oc2ccccc2OC)c(O)c1`, the viability is reported as 94.7% (inactive).
In the case of `CN1CCN(c2ccccc2NC(=O)c2ccc(-c3ccc(Cl)cc3Cl)o2)CC1`, the viability is reported as 88.2% (inactive).
With `CNC(=O)Cn1c(=O)n(C)c2ccccc21` the viability was 107% (inactive).
With `O=C(CSc1ncnc2c1oc1ccccc12)Nc1nc2ccccc2s1` the viability was 105% (inactive).
In the case of `Cc1cccc(NC(=O)c2sc3nc4c(c(-c5cccs5)c3c2N)CN(C)CC4)c1`, the viability is reported as 86.7% (inactive).
For `Nc1c(C(=O)Nc2ccc3c(c2)OCCO3)nnn1CCc1ccccc1`, the viability was 82.1% (inactive).
For `CCOC(=O)N1CCc2c(sc(NC(=O)c3ccc(S(=O)(=O)N4CCCC4)cc3)c2C#N)C1`, the viability was 81.6% (inactive).
For `Cc1sc2nc(SCC(=O)NCc3ccco3)n(CCc3ccccc3)c(=O)c2c1C`, the viability was 121% (inactive).
With `Cc1ccc(C(=O)Nc2ncc(Cc3ccc(F)cc3)s2)o1` the viability was 117% (inactive).
For `CNC(=O)c1ccc(-c2sc3nc(N4CCOCC4)c4c(c3c2N)CCCC4)o1`, the viability was 90.4% (inactive).
With `N/C(Cc1ccc(Cl)cc1)=N\OC(=O)c1ccc2ccccc2c1` the viability was 91.6% (inactive).
For `CC1(c2ccccc2)CC(C)(C)N2C(=O)C3(C(C#N)=C(N)Oc4cc(O)ccc43)c3cccc1c32` (stereo not drawn), the viability was 87.7% (inactive).
With `Cc1nc2c(-c3ccccc3)c(C)[nH]n2c(=O)c1Cl` the viability was 119% (inactive).
In the case of `Cn1c(SCC(=O)Nc2ccc(N3CCOCC3)cc2)nnc1-c1ccccc1`, the viability is reported as 109% (inactive).
With `CC(C(=O)N1CCOCC1)N1C(=O)c2ccccc2C1=O` (stereo not drawn) the viability was 117% (inactive).
For `COc1cccc(-c2cc(C(=O)Nc3cc(C)n(Cc4ccc(Cl)cc4)n3)no2)c1`, the viability was 92% (inactive).
With `CCOC(=O)c1sc(NC(=O)CSc2nnnn2-c2ccc(C)cc2C)nc1C` the viability was 81.2% (inactive).
In the case of `CC(C)(C)n1cnc2cc(NS(=O)(=O)c3ccccc3)ccc21`, the viability is reported as 104% (inactive).
With `COCCCNC(=O)c1ccc2c(=O)n(Cc3ccc4c(c3)OCO4)c(=S)[nH]c2c1` the viability was 106% (inactive).
In the case of `CCOC(=O)c1c(CN2CCN(c3ccccc3)CC2)oc2ccc(O)cc12`, the viability is reported as 83.2% (inactive).
For `COc1ccccc1OCC(=O)Nc1cccc(-c2nc3ccccc3o2)c1`, the viability was 99% (inactive).
In the case of `CCCCC(=O)Nc1ccc(C(=O)Nc2ccc(S(=O)(=O)N3CCCC3)cc2)cc1`, the viability is reported as 104% (inactive).
With `COc1cc(-c2nnc(COc3ccc4cc(Br)ccc4c3)o2)cc(OC)c1OC` the viability was 127% (inactive).
For `O=C1c2[nH]nc(-c3ccccc3O)c2C(c2cccc(Cl)c2)N1Cc1ccco1` (stereo not drawn), the viability was 98.4% (inactive).
For `C/C(CC1CC2=C(CC1(C)C)C(C)(C)CCC2)=N\NC(N)=S` (stereo not drawn), the viability was 87.7% (inactive).
In the case of `Cc1ccccc1NC(=O)CSC(N)=O`, the viability is reported as 110% (inactive).
For `CCC(C)NC(=O)c1c(N)n(/N=C/c2cccnc2)c2nc3ccccc3nc12` (stereo not drawn), the viability was 104% (inactive).
With `CCOc1ccc2nc(NC(=O)CSc3nc4c(c(=O)n(C)c(=O)n4C)n3C(C)C)sc2c1` the viability was 102% (inactive).
For `O=C(Nc1ccc2c(c1)CCC2)c1cnn2c1NC(c1ccco1)CC2C(F)(F)F` (stereo not drawn), the viability was 83.8% (inactive).
With `CCCCCCn1c(SCC(=O)c2c(N)n(C)c(=O)n(C)c2=O)nc2ccccc21` the viability was 98.8% (inactive).
With `Cc1ccc(S(=O)(=O)c2c(C)nn(C(C)(C)C)c2OC(=O)c2ccc(Br)o2)cc1` the viability was 103% (inactive).
In the case of `COc1ccc(-n2c(SCC(=O)Nc3sc4c(c3C#N)CCCC4)nnc2-c2ccc(O)cc2)cc1`, the viability is reported as 94.1% (inactive).
In the case of `C=C(C)COc1ccc(-c2n[nH]c(C)c2-c2ccccc2OC)c(O)c1`, the viability is reported as 90.3% (inactive).
In the case of `Cc1ccc(C)c(N2CCN(CCCNC(=O)Cn3cc4c(n3)CCCCC4)CC2)c1`, the viability is reported as 83.3% (inactive).
With `COc1ccccc1N1CCN(CC(=O)c2c(C)[nH]c3cc(C)ccc23)CC1` the viability was 86.8% (inactive).
With `CSc1nc2c(cnn2-c2ccc(C)c(C)c2)c(=O)[nH]1` the viability was 93.2% (inactive).
With `Cn1nnc(NC(=O)CSc2ccc(Cl)cc2)n1` the viability was 125% (inactive).
With `C=CCOC(=O)C1=C(C)NC(SCC(=O)Nc2nccs2)=C(C#N)C1c1cccs1` (stereo not drawn) the viability was 91.3% (inactive).
In the case of `CCCN(CCO)Cc1cccc(Br)c1`, the viability is reported as 97.9% (inactive).
For `COc1ccc(OC)c(C(=O)CSc2nnc(-c3ccc(OC)c(OC)c3)o2)c1`, the viability was 88.4% (inactive).
In the case of `Cc1cc(NC(=O)CSc2nc(C(C)C)nc3sc4c(c23)CCCC4)no1`, the viability is reported as 93.6% (inactive).
With `Cc1c(CN(C)C(=O)c2sc3cc(Cl)ccc3c2Cl)cnn1C` the viability was 94.6% (inactive).
In the case of `CCCCCCn1c(O)c(C=NC2CCCCC2N)c(=O)[nH]c1=O` (stereo not drawn), the viability is reported as 113% (inactive).
In the case of `O=C(Nc1nnc(-c2ccc3c(c2)OCCO3)o1)c1ccc(Cc2ccccc2)cc1`, the viability is reported as 97.9% (inactive).
In the case of `COc1ccc(NC(=O)CSc2nnc(-c3cccs3)n2-c2ccccc2)cc1`, the viability is reported as 105% (inactive).
In the case of `Cc1ccc(NC(=O)C(C)N2C(=O)c3ccccc3C2=O)cc1` (stereo not drawn), the viability is reported as 107% (inactive).
For `CCOC(=O)c1c(OCC)[nH]c2c1cc(O)c1ccccc12`, the viability was 117% (inactive).
With `C=CCn1c(SCC(=O)NC(=O)NCc2ccco2)nc2sc(CC)cc2c1=O` the viability was 87.4% (inactive).
With `CCCc1nc(SCC(=O)N2CCC(Cc3ccccc3)CC2)c2c(=O)n(C)c(=O)n(C)c2n1` the viability was 106% (inactive).
In the case of `Cc1cccc2c1N(CCCOc1ccc(C(C)(C)C)cc1)C(=O)C2=O`, the viability is reported as 92.2% (inactive).
In the case of `CC1=C(C)CS(=O)N(S(=O)(=O)c2ccccc2)C1` (stereo not drawn), the viability is reported as 86.9% (inactive).
In the case of `O=C(Nc1cccc(-c2nc3ncccc3o2)c1)c1cc2ccccc2o1`, the viability is reported as 116% (inactive).
For `CC1=C(SCCC#N)S/C(=C2\SC(C)=C(SCCC#N)S2)S1`, the viability was 112% (inactive).
In the case of `O=C(CC1SCCNC1=O)Nc1cc(Cl)cc(Cl)c1` (stereo not drawn), the viability is reported as 100% (inactive).
In the case of `Cc1cc2nc(C3CCN(CC4COc5ccccc5O4)CC3)[nH]c2cc1C` (stereo not drawn), the viability is reported as 88.5% (inactive).
With `O=[N+]([O-])c1cccnc1N1CCC(c2cc(-c3cccc(C(F)(F)F)c3)n[nH]2)CC1` the viability was 102% (inactive).
For `N=c1nc(N)nc2n1NC(c1ccc(F)cc1)=CS2`, the viability was 104% (inactive).
With `Cc1cc(/C=N/n2cnnc2)c(C)n1-c1ccc(OCc2ccc(Cl)cc2Cl)cc1` the viability was 86.5% (inactive).
With `CC(=O)Nc1ccc(S(=O)(=O)NC2=C(N3CCN(Cc4ccccc4)CC3)C(=O)c3ccccc3C2=O)cc1` the viability was 89.8% (inactive).
With `Cn1c(NC(=O)c2cccc(Cn3cc(Cl)cn3)c2)nc2ccccc21` the viability was 103% (inactive).
For `Cc1cccc(Nc2nc(NCc3ccco3)nc(N3CCOCC3)n2)c1`, the viability was 80.4% (inactive).
With `Cn1nc(C(C)(C)C)cc1C(=O)NCc1ccc(N2CCCC2=O)cc1` the viability was 107% (inactive).
With `Cc1ccc2nc(NC(=O)CSc3ncnc4c3oc3ccccc34)sc2c1` the viability was 113% (inactive).
In the case of `CCc1ccc(NC(=O)CCc2nc3cccnc3n2Cc2ccc(OC)cc2)cc1`, the viability is reported as 90.2% (inactive).
With `Cc1cccc(N2CCN(C(=O)c3ccc4nc(-c5ccco5)c(-c5ccco5)nc4c3)CC2C)c1` (stereo not drawn) the viability was 105% (inactive).
In the case of `CCOc1ccc2nc(NC(=O)CN3CCC(n4nnc5cc(F)ccc54)CC3)sc2c1`, the viability is reported as 82.7% (inactive).
For `CN1CCN(C(=O)c2ccc(COc3ccc(Cl)cc3Cl)cc2)CC1`, the viability was 103% (inactive).
In the case of `CCOC(=O)c1c(NC(=O)COc2ncnc3sccc23)sc2c1CCC2`, the viability is reported as 83.6% (inactive).
In the case of `O=C1CCCc2c1[nH]c1ccc(Br)cc21`, the viability is reported as 107% (inactive).
For `Cc1ccccc1-c1nc(CN2CCC(C(=O)NCCC3=CCCCC3)CC2)c(C)o1`, the viability was 87.6% (inactive).
In the case of `Cc1cccc(-c2nc(CN3CCCC(C(=O)NC4CCCCCC4)C3)c(C)o2)c1` (stereo not drawn), the viability is reported as 90.9% (inactive).
In the case of `O=C(CSc1ccc2c(c1)OCCO2)Nc1ccc(Cl)cn1`, the viability is reported as 94.9% (inactive).
With `Cc1cc(C)n(-c2nc(Nc3ccccc3C)nc(-n3nc(C)cc3C)n2)n1` the viability was 97.1% (inactive).
